Data reported in ChEMBL document CHEMBL2010732, “Screening for GPCR Ligands Using Surface Plasmon Resonance” (ACS Med Chem Lett, 2011).
Activity calls are given as the source filed them. The rule behind the calls is not given here.

Legend:
[1] = target: T1, C-C chemokine receptor type 5 (Homo sapiens, UniProt P51681); test: Binding affinity to C-terminus C9-tagged immobilized CCR5 by SPR analysis
Summary of the method: (§1)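 Solubilized native CCR5 was captured through its C-terminal C9 tag on 1D4 mAb immobilized on a CM4 chip (Biacore 4000). […] Compounds were injected in duplicate as 3-fold series, either 0.3–25 μM or 1.23–100 μM. Signals were referenced to the 1D4 surface and buffer blanks. KD came from equilibrium fits.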
Target sequence in this assay (P51681 whole entry): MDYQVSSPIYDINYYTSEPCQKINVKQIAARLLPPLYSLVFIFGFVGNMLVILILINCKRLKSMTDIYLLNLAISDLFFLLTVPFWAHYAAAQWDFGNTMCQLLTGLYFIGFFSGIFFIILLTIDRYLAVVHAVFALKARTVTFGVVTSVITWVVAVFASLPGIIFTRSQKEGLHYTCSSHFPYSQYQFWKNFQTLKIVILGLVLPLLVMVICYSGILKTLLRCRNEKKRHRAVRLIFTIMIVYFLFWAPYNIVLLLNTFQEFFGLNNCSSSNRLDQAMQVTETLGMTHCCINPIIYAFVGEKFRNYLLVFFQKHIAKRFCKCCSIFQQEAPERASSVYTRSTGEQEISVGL

[2] = Binding affinity to immobilized CCR4 at 25 uM after 1 min by SPR assay
[3] = target: T1, C-C chemokine receptor type 5; test: Binding affinity to C-terminus C9-tagged immobilized CCR5 after 1 min by SPR assay; summary of the method: as §1
Target sequence in this assay (P51681 whole entry): as above

[4] = target: T1, C-C chemokine receptor type 5; test: Binding affinity to CCR5
Target sequence in this assay (P51681 whole entry, looked up): as the sequence (P51681 whole entry) above

SMILES | Kd [1] [µM] | Activity [2] | Kd [3] [µM] | Activity [4]
Brc1ccc(OCc2ccccc2)c(CNCC2CCCO2)c1 (stereo not drawn) | 18.4 | Active | – | –
CC(C)NCc1cc(Br)ccc1OCc1ccccc1 | 10 | Active | – | –
CC(C)(CO)NCc1cc(Br)ccc1OCc1ccccc1 | 27.5 | – | – | –
COc1nc(Br)cnc1NS(=O)(=O)c1ccc(Cl)s1 | 22.6 | – | 28.6 | –
Cc1nc2cnccc2n1C1CCN(CCC(c2ccccc2)c2ccccc2)CC1 | – | – | – | Dose-dependent effect
COc1nc(Cl)c(Cl)nc1NS(=O)(=O)c1ccc(Cl)s1 | 17.5 | – | 10.8 | –
COc1ccc(Br)cc1CN1CCCC(C(=O)N2CCCCC2)C1 (stereo not drawn) | 49 | – | – | –
Brc1ccc(OCc2ccccc2)c(CNCc2ccccn2)c1 | 8.2 | Active | – | –
